Reference: paper PMC8359281 (Clinical Pharmacology in Drug Development, 2020)

Experiments:
[1] = cited from earlier work
[2] = tested on: free cortisol; format: in vivo, human; conditions: oral methylprednisolone 16 mg once daily
Method in brief: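 In a single-centre, open-label, parallel-group study, healthy adults (18-50 years, BMI 18.5-30 kg/m2, 51-99 kg, confined on site) took methylprednisolone orally at 16 mg once daily for 15 days. The dose was then tapered to 8 mg daily for 2 days and 4 mg daily for 2 days. Blood for plasma free cortisol was drawn predose and 0.25–24 h postdose on days 1 and 15.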

[3] = tested on: free steroidogenic exposure; experiment: Steroidogenic exposure and methylprednisolone/prednisone dose equivalence; format: in vivo, human; conditions: methylprednisolone 16 mg once daily; derived by equation 2 (5 × AUCτ + AUECτ)
Method in brief: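 Steady-state data came from day 15 of oral methylprednisolone at 16 mg once daily. Free methylprednisolone AUCτ (noncompartmental) and free cortisol AUECτ over one dosing interval were combined by integrating the per-timepoint free steroidogenic concentration equation. Weekly free cortisol exposure was converted to methylprednisolone-equivalent dose, assuming dose-proportionality. Prednisone equivalents used a coefficient of 1.25.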

[4] = PK of ACTH1-24 after synthetic ACTH1-24 depot, phase 1 study; format: in vivo, human; conditions: postdosing of synthetic ACTH1-24 depot

## C[C@H]1C[C@@H]2[C@H]([C@@H](O)C[C@@]3(C)[C@H]2CC[C@]3(O)C(=O)CO)[C@@]2(C)C=CC(=O)C=C12 [methylprednisolone]
[1]
  potency of systemic action relative to cortisol: 5 times
[2]
  endogenous cortisol after administration: negligible
[3]
  free steroidogenic exposure at steady state (AUECτSG): 305 ng·h/mL

## ACTH1-24: the first 24 amino acids of adrenocorticotropic hormone; analyte measured in plasma after synthetic ACTH1-24 depot
[4]
  time by which plasma concentrations fell below the quantification limit: < 24 h
